# ChEMBL document CHEMBL1121430, “Bicyclic and tricyclic ergoline partial structures. Rigid 3-(2-aminoethyl)pyrroles and 3- and 4-(2-aminoethyl)pyrazoles as dopamine agonists” (1980)
# Tests used:
# Format in all cases: functional
# Rattus norvegicus [1] = assay: (§1) Percentage of lesioned rats exhibiting contralateral turning after intraperitoneal dosage of 0.1 mg/kg
# How it was run: (§2)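 Rats with unilateral 6-hydroxydopamine nigrostriatal lesions dosed intraperitoneally; contralateral rotation scored as percentage of rats turning and average turns counted over first 15 min after turning began; 6-10 rats per group.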
# Rattus norvegicus [2] = assay: (§3) Tested for lowering of serum prolactin level in reserpinized rat after i.p. administration at dosage of 0.05 mg/kg; conditions: route intraperitoneal
# Rattus norvegicus [3] = assay: (§4) Tested for average turns of rat / 1st 15 min at intraperitoneal dosage of 0.1 mg/kg; how it was run: as §2
# Rattus norvegicus [4] = assay: Percentage of lesioned rats exhibiting contralateral turning after intraperitoneal dosage of 1.0 mg/kg
# How it was run: (§5)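 Rats with unilateral 6-hydroxydopamine nigrostriatal lesions dosed i.p.; contralateral rotation scored as % of rats turning and average turns during first 15 min after turning began; 6-10 rats per group. Method of Ungerstedt and Arbuthnot.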
# Rattus norvegicus [5] = assay: (§6) Dopaminergic activity causing prolactin inhibition in reserpinized rat after i.p. administration at dosage of 5.0 mg/kg; conditions: ip, route intraperitoneal
# Rattus norvegicus [6] = species on record: Rattus norvegicus; assay: animal or person; conditions: ip, route intraperitoneal
# Rattus norvegicus [7] = assay: Tested for average turns of rat / 1st 15 min at intraperitoneal dosage of 1.0 mg/kg; how it was run: as §2
# Rattus norvegicus [8] = assay: (§7) Control Serum prolactin level in reserpinized rat after i.p. administration at dosage of 0.05 mg/kg; conditions: route intraperitoneal
# Rattus norvegicus [9] = assay: Average turns of rat / 1st 15 min at intraperitoneal dosage of 1.0 mg/kg
# Rattus norvegicus [10] = assay: Control Serum prolactin level in reserpinized rat after i.p. administration at dosage of 0.0005 mg/kg; conditions: route intraperitoneal
# How it was run: (§8)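 Serum prolactin measured in reserpinized male rats given drug intraperitoneally; control group serum level alongside treated level; percent inhibition derived from control versus treated means; mean ± standard error for 10 rats per group; significance level (p) reported versus control.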
# Rattus norvegicus [11] = assay: Tested for average turns of rat / 1st 15 min at intraperitoneal dosage of 0.02 mg/kg; how it was run: as §2
# Rattus norvegicus [12] = assay: Percentage of lesioned rats exhibiting contralateral turning after ip dosage of 0.02 mg/kg; conditions: route intraperitoneal; how it was run: as §2
# Rattus norvegicus [13] = assay: (§9) Dopaminergic activity causing prolactin inhibition in reserpinized rat after i.p. administration at dosage of 0.005 mg/kg; conditions: ip, route intraperitoneal; how it was run: as §8
# Rattus norvegicus [14] = assay: Tested for average turns of rat / 1st 15 min at intraperitoneal dosage of 0.05 mg/kg; how it was run: as §2
# Rattus norvegicus [15] = assay: Dopaminergic activity causing prolactin inhibition in reserpinized rat after i.p. administration at dosage of 0.0005 mg/kg; conditions: ip, route intraperitoneal; how it was run: as §8
# Rattus norvegicus [16] = assay: tested for average turns of rat / 1st 15 min at intraperitoneal dosage of 0.1 mg/kg; how it was run: as §2
# Rattus norvegicus [17] = assay: Control Serum prolactin level in reserpinized rat after i.p. administration at dosage of 0.005 mg/kg; conditions: route intraperitoneal; how it was run: as §8
# Rattus norvegicus [18] = assay: Percentage of lesioned rats exhibiting contralateral turning after ip dosage of 0.1 mg/kg; conditions: route intraperitoneal; how it was run: as §2
# Rattus norvegicus [19] = assay: Percentage of lesioned rats exhibiting contralateral turning after ip dosage of 0.05 mg/kg; conditions: route intraperitoneal; how it was run: as §2
# Rattus norvegicus [20] = assay: Tested for lowering of serum prolactin level in reserpinized rat after i.p. administration at dosage of 0.005 mg/kg; conditions: route intraperitoneal; how it was run: as §8
# Rattus norvegicus [21] = assay: Percentage of lesioned rats exhibiting contralateral turning after ip dosage of 1.0 mg/kg; conditions: route intraperitoneal; how it was run: as §2
# Rattus norvegicus [22] = assay: Tested for lowering of serum prolactin level in reserpinized rat after i.p. administration at dosage of 0.0005 mg/kg; conditions: route intraperitoneal; how it was run: as §8
# Rattus norvegicus [23] = assay: as §3; conditions: route intraperitoneal; how it was run: as §8; remark: listed apart in the source
# Rattus norvegicus [24] = assay: Percentage of lesioned rats exhibiting contralateral turning after intraperitoneal dosage of 0.05 mg/kg; how it was run: as §2
# Rattus norvegicus [25] = assay: (§10) Control Serum prolactin level in reserpinized rat after i.p. administration at dosage of 0.5 mg/kg; conditions: route intraperitoneal
# Rattus norvegicus [26] = assay: as §1; how it was run: as §5; remark: listed apart in the source
# Rattus norvegicus [27] = assay: Dopaminergic activity causing prolactin inhibition in reserpinized rat after i.p. administration at dosage of 0.5 mg/kg; conditions: ip, route intraperitoneal
# Rattus norvegicus [28] = assay: Tested for lowering of serum prolactin level in reserpinized rat after i.p. administration at dosage of 0.5 mg/kg; conditions: route intraperitoneal
# Rattus norvegicus [29] = assay: as §4; how it was run: as §5; remark: listed apart in the source
# Rattus norvegicus [30] = assay: as §10; conditions: route intraperitoneal; remark: listed apart in the source
# How it was run: (§11)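 Reserpinized male rats, intraperitoneal dosing; serum prolactin of vehicle control group reported in ng/mL as mean ± standard error, 10 rats per group, for comparison with treated group.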
# Rattus norvegicus [31] = assay: Control Serum prolactin level in reserpinized rat after i.p. administration at dosage of 5 mg/kg; conditions: route intraperitoneal; how it was run: as §11
# Rattus norvegicus [32] = assay: as §6; conditions: ip, route intraperitoneal; how it was run: as §8; remark: listed apart in the source
# Rattus norvegicus [33] = assay: (§12) Dopaminergic activity causing prolactin inhibition in reserpinized rat after i.p. administration at dosage of 0.05 mg/kg; conditions: ip, route intraperitoneal
# How it was run: (§13)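 Male rats pretreated with reserpine; drug given i.p. and serum prolactin measured (ng/mL) in controls and treated groups; % inhibition relative to control; mean ± SE for 10 rats per group; significance level p reported. Method of Clemens et al.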
# Rattus norvegicus [34] = assay: as §7; conditions: route intraperitoneal; how it was run: as §13; remark: listed apart in the source
# Rattus norvegicus [35] = assay: as §9; conditions: ip, route intraperitoneal; how it was run: as §13; remark: listed apart in the source
# Rattus norvegicus [36] = assay: as §12; conditions: ip, route intraperitoneal; how it was run: as §8; remark: listed apart in the source
SMILES,Average turns (Rattus norvegicus [3]),Exhibiting turning (Rattus norvegicus [4]),inhibition in vivo at 5 mg/kg (Rattus norvegicus [5]),inhibition in vivo at 0.05 mg/kg (Rattus norvegicus [6]),Inhibition (Rattus norvegicus [8]),Average turns (Rattus norvegicus [9]),Exhibiting turning (Rattus norvegicus [21]),inhibition in vivo at 0.5 mg/kg (Rattus norvegicus [27]),also measured
CN(C)C1Cc2cccc3[nH]cc(c23)C1.O=C(O)C(=O)O (stereo not drawn),0,75%,91%,45%,36.4 ng/mL,,,,Exhibiting turning (Rattus norvegicus [1]): 0%; Inhibition (Rattus norvegicus [2]): 19.9 ng/mL; Average turns (Rattus norvegicus [7]): 69
CCN(CC)C1CCc2c[nH]cc2C1.O=C(O)/C=C\C(=O)O (stereo not drawn),,0%,23%,,,0,,,
CCCN1CC(CSC)C[C@@H]2c3cccc4[nH]cc(c34)CC21.COS(=O)(=O)O (stereo partly drawn),,,,95%,,93,100%,,Inhibition (Rattus norvegicus [10]): 37.7 ng/mL; Average turns (Rattus norvegicus [11]): 0; Exhibiting turning (Rattus norvegicus [12]): 0%; inhibition in vivo at 0.005 mg/kg (Rattus norvegicus [13]): 91%; Average turns (Rattus norvegicus [14]): 60; inhibition in vivo at 0.0005 mg/kg (Rattus norvegicus [15]): 59%; Average turns (Rattus norvegicus [16]): 81; Inhibition (Rattus norvegicus [17]): 37.7 ng/mL; Exhibiting turning (Rattus norvegicus [18]): 83%; Exhibiting turning (Rattus norvegicus [19]): 100%; Inhibition (Rattus norvegicus [20]): 3.5 ng/mL; Inhibition (Rattus norvegicus [22]): 15.5 ng/mL
CCCN1CCC[C@@H]2Cc3c[nH]cc3CC21.O=C(O)/C=C\C(=O)O (stereo partly drawn),64,100%,95%,36%,49.5 ng/mL,169,,,inhibition in vivo at 0.005 mg/kg (Rattus norvegicus [13]): 24%; Treatment (Rattus norvegicus [23]): 31.6 ng/mL; Average turns (Rattus norvegicus [14]): 49; Exhibiting turning (Rattus norvegicus [1]): 50%; Inhibition (Rattus norvegicus [17]): 49.5 ng/mL; Exhibiting turning (Rattus norvegicus [24]): 33%; Inhibition (Rattus norvegicus [20]): 37.6 ng/mL
NC1CCc2c[nH]cc2C1 (stereo not drawn),,0%,24%,,,0,,,
CCCN(CCC)C1CCc2c[nH]cc2C1.O=C(O)/C=C\C(=O)O (stereo not drawn),,40%,93%,20%,59.8 ng/mL,52,,40%,Concentration (Rattus norvegicus [25]): 59.8 ng/mL; Inhibition (Rattus norvegicus [2]): 47.6 ng/mL; Exhibiting turning (Rattus norvegicus [26]): 0%; Serum level (Rattus norvegicus [28]): 36.1 ng/mL; Average turns (Rattus norvegicus [29]): 0
CN1CCC[C@@H]2Cc3c[nH]cc3CC21.O=C(O)/C=C\C(=O)O (stereo partly drawn),,33%,90%,,,19,,18%,Concentration (Rattus norvegicus [25]): 37.7 ng/mL; Serum level (Rattus norvegicus [28]): 30.9 ng/mL
CCCN(CCC)C1Cc2cccc3[nH]cc(c23)C1.O=C(O)C(=O)O (stereo not drawn),,60%,95%,0%,46.1 ng/mL,,,59%,Inhibition (Rattus norvegicus [2]): 46.2 ng/mL; Exhibiting turning (Rattus norvegicus [26]): 40%; Control level (Rattus norvegicus [30]): 46.1 ng/mL; Serum level (Rattus norvegicus [28]): 18.9 ng/mL; Average turns (Rattus norvegicus [29]): 73; Average turns (Rattus norvegicus [7]): 113
O=C(O)/C=C\C(=O)O.c1[nH]cc2c1CC1NCCC[C@@H]1C2 (stereo partly drawn),,,,,,0,0%,,Inhibition (Rattus norvegicus [31]): 43.4 ng/mL; inhibition in vivo at 5 mg/kg (Rattus norvegicus [32]): 26%
CCCN(CCC)C1CCc2c[nH]nc2C1 (stereo not drawn),,100%,,31%,,114,,,Exhibiting turning (Rattus norvegicus [26]): 0%; Average turns (Rattus norvegicus [29]): 0
CCCN1CC(CO)C[C@@H]2Cc3c[nH]cc3CC21 (stereo partly drawn),8,100%,,17%,,109,,,Exhibiting turning (Rattus norvegicus [1]): 67%
CCCN1CCC[C@@H]2Cc3n[nH]cc3CC21.Cl.Cl (stereo partly drawn),67,,91%,61%,,85,100%,76%,Average turns (Rattus norvegicus [14]): 6; Exhibiting turning (Rattus norvegicus [18]): 75%; Exhibiting turning (Rattus norvegicus [19]): 67%
CCCN(CCC)C1CCc2n[nH]cc2C1.Cl.Cl (stereo not drawn),0,,94%,,,90,60%,66%,Concentration (Rattus norvegicus [25]): 31.2 ng/mL; Treatment (Rattus norvegicus [23]): 30.8 ng/mL; inhibition in vivo at 0.05 mg/kg (Rattus norvegicus [33]): 1%; Serum level (Rattus norvegicus [28]): 10.6 ng/mL; Control (Rattus norvegicus [34]): 31.2 ng/mL; Exhibiting turning (Rattus norvegicus [18]): 0%
Cl.Cl.NC1CCc2n[nH]cc2C1 (stereo not drawn),,0%,14%,,,0,,,
CN(C)C1CCc2n[nH]cc2C1.Cl.Cl (stereo not drawn),,0%,69%,32%,59.8 ng/mL,0,,,Inhibition (Rattus norvegicus [2]): 41 ng/mL
CCCN1CC(CSC)C[C@@H]2Cc3n[nH]cc3CC21.Cl.Cl (stereo partly drawn),65,,,89%,,81,100%,,Inhibition (Rattus norvegicus [10]): 44.9 ng/mL; Average turns (Rattus norvegicus [14]): 80; inhibition in vivo at 0.0005 mg/kg (Rattus norvegicus [15]): 30%; Inhibition (Rattus norvegicus [17]): 44.9 ng/mL; Exhibiting turning (Rattus norvegicus [18]): 50%; Exhibiting turning (Rattus norvegicus [19]): 67%; inhibition in vivo at 0.005 mg/kg (Rattus norvegicus [35]): 57%; Inhibition (Rattus norvegicus [20]): 19.3 ng/mL; Inhibition (Rattus norvegicus [22]): 31.5 ng/mL
CN1CCC[C@@H]2Cc3n[nH]cc3CC21.Cl.Cl (stereo partly drawn),,,84%,2%,31.7 ng/mL,0,0%,42%,Concentration (Rattus norvegicus [25]): 31.7 ng/mL; Inhibition (Rattus norvegicus [2]): 31.1 ng/mL; Serum level (Rattus norvegicus [28]): 18.5 ng/mL
C=CCN1CCC[C@@H]2Cc3n[nH]cc3CC21.Cl.Cl (stereo partly drawn),0,,,,,165,100%,,inhibition in vivo at 0.05 mg/kg (Rattus norvegicus [36]): 31%; Exhibiting turning (Rattus norvegicus [18]): 0%
Cl.Cl.c1[nH]nc2c1CC1NCCC[C@@H]1C2 (stereo partly drawn),,,20%,,,0,0%,,
